The record followed here is ChEMBL document CHEMBL2346621, “Discovery of novel tricyclic indole derived inhibitors of HCV NS5B RNA dependent RNA polymerase” (Bioorg Med Chem, 2013).

For data set [1], the system named is Hepatitis C virus. The data set can be described thus: Antiviral activity against Hepatitis C virus infected in human hepatoma cells assessed as reduction in replicon RNA level. The format is functional, organism-based, Hepacivirus hominis. An outline of the steps: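 Replicon-bearing hepatoma cells were used. EC50 is the concentration that reduces viral RNA levels by 50%.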

Data set [2] can be described thus: Cytotoxicity against human hepatoma cells assessed as cell viability by MTS assay. The format is cell-based. An outline of the steps: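 Cellular toxicity was measured by MTS assay, with GAPDH also used as an internal control, and expressed as CC50.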
Data set [3] relates to Hepatitis C virus. The data set can be described thus: Inhibition of HCV-1b Con-1 C-terminal His6x-tagged NS5B delta21 RNA dependent RNA polymerase expressed in Escherichia coli JM109 (DE3) assessed as [alpha-33P]CTP incorporation in RNA after 30 mins by scintillation counting analysis. The following applies: Con1, JM 109, 0.5 h. Set-up: species or system Hepatitis C virus subtype 1b.

A short description of data set [4]: AUC (0 to 6 hrs) in rat at 10 mg/kg, po. The format is ADME, organism-based. Set-up: time < 6 hr, dose 10 mg/kg, route oral. Conditions: plasma. An outline of the steps:
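Rapid rat assay: single oral 10 mg/kg dose in 0.4% HPMC. Plasma AUC integrated over 0–6 h after dosing (AUC0–6 h).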

One may read the EC50 as the concentration needed to bring the measured effect to its halfway point. For orientation: CC50 means the concentration giving 50% cytotoxicity. By IC50 is commonly meant the point on the concentration scale where inhibition reaches its midpoint. For orientation: AUC(0-t) means the area under the concentration-time curve up to a stated or last time point. Lower therefore signals less exposure.

Some results are limits rather than exact numbers.

For the molecule `Cc1ccc(Cn2c(C(=O)NS(C)(=O)=O)c(-c3ccc[nH]c3=O)c3c4occc4ccc32)c(C)c1`, the EC50 in data set [1] is 60 nM. Besides, the CC50 in data set [2] was greater than 10000 nM. Moreover, the IC50 in data set [3] worked out at 6 nM.

As for `O=C(O)c1c(-c2ccc[nH]c2=O)c2c3ccoc3ccc2n1Cc1cc(F)ccc1F`, in data set [1], the EC50 turned out to be 3100 nM. In data set [2], the CC50 was greater than 10000 nM. The IC50 in data set [3] is 34 nM.

As for `O=C(NS(=O)(=O)C1CC1)c1c(-c2ccc[nH]c2=O)c2c3occc3ccc2n1Cc1cc(F)ccc1F`, in data set [1], the EC50 worked out at 50 nM. The CC50 in data set [2] was greater than 10000 nM. In data set [3], the IC50 turned out to be 16 nM.

On to `Cc1coc2c1ccc1c2c(-c2ccc[nH]c2=O)c(C(=O)O)n1Cc1cc(F)ccc1F`, for which the CC50 in data set [2] was greater than 10000 nM. Moreover, the IC50 in data set [3] amounted to 2900 nM.

With `O=C(O)c1c(-c2ccc[nH]c2=O)c2c3scnc3ccc2n1Cc1cc(F)ccc1F`, the AUC(0-t) at 6 h in data set [4] turned out to be 104 µM·h. In addition, the CC50 in data set [2] was greater than 10000 nM. Further, the IC50 in data set [3] is 1700 nM.

As for `CS(=O)(=O)NC(=O)c1c(-c2ccc[nH]c2=O)c2c3occc3ccc2n1Cc1cc(C(N)=O)ccc1F`, in data set [1], the EC50 stood at 30 nM. Further, the CC50 in data set [2] is greater than 10000 nM. Besides, in data set [3], the IC50 was 10 nM.

Consider `CS(=O)(=O)NC(=O)c1c(-c2ccc[nH]c2=O)c2c3occc3ccc2n1Cc1ccc(F)cc1F`, for which, in data set [1], the EC50 is 80 nM. Also, the AUC(0-t) at 6 h in data set [4] amounted to 2.4 µM·h. The CC50 in data set [2] is greater than 10000 nM. Also, in data set [3], the IC50 came to 31 nM.

`O=C(NS(=O)(=O)Cc1ccccc1)c1c(-c2ccc[nH]c2=O)c2cc(Cl)ccc2n1Cc1cc(F)ccc1F`: the EC50 in data set [1] was 1000 nM. The IC50 in data set [3] came to 10 nM.

Regarding `O=C(O)c1c(-c2ccc[nH]c2=O)c2c3c(ccc2n1Cc1cc(F)ccc1F)CCC3`, the EC50 in data set [1] came out at 3500 nM. In addition, in data set [4], the AUC(0-t) at 6 h was determined as 104 µM·h. The CC50 in data set [2] was greater than 10000 nM. The IC50 in data set [3] was 27 nM.

With `CCc1coc2c1ccc1c2c(-c2ccc[nH]c2=O)c(C(=O)O)n1Cc1cc(F)ccc1F`, in data set [2], the CC50 is greater than 10000 nM. In data set [3], the IC50 was greater than 5000 nM.

For the molecule `O=C(O)c1c(-c2ccc[nH]c2=O)c2c3ncsc3ccc2n1Cc1cc(F)ccc1F`, the EC50 in data set [1] came out at 700 nM. Further, the CC50 in data set [2] is greater than 10000 nM. For the same molecule, in data set [3], the IC50 came out at 9 nM.

For the molecule `O=C(O)c1c(-c2ccc[nH]c2=O)c2c3occc3ccc2n1Cc1cc(F)ccc1F`, the EC50 in data set [1] stood at 160 nM. The AUC(0-t) at 6 h in data set [4] turned out to be 146 µM·h. Further, the CC50 in data set [2] was greater than 10000 nM. In addition, in data set [3], the IC50 amounted to 31 nM.

Take `Cc1cccc(Cn2c(C(=O)NS(C)(=O)=O)c(-c3ccc[nH]c3=O)c3c4occc4ccc32)c1F`: the 50% effective concentration (EC50) in data set [1] is 30 nM. Further, in data set [4], the AUC(0-t) at 6 h was 0.3 µM·h. For the same molecule, the CC50 in data set [2] was greater than 10000 nM. In addition, the IC50 in data set [3] amounted to 3 nM.

Turning to `CS(=O)(=O)NC(=O)c1c(-c2ccc[nH]c2=O)c2c3occc3ccc2n1Cc1ccccc1F`, in data set [1], the EC50 was determined as 100 nM. Also, the AUC(0-t) at 6 h in data set [4] is 9.5 µM·h. Further, the CC50 in data set [2] was greater than 10000 nM. In addition, the IC50 in data set [3] was 8 nM.

Take `CC(C)S(=O)(=O)NC(=O)c1c(-c2ccc[nH]c2=O)c2c3occc3ccc2n1Cc1cc(F)ccc1F`: the EC50 in data set [1] was 50 nM. The AUC(0-t) at 6 h in data set [4] came to 1 µM·h. In data set [2], the 50% cytotoxic concentration (CC50) is greater than 10000 nM. Besides, in data set [3], the IC50 is 8 nM.

With `CS(=O)(=O)NC(=O)c1c(-c2ccc[nH]c2=O)c2c3occc3ccc2n1Cc1cc(F)ccc1F`, the EC50 in data set [1] is 50 nM. In addition, the AUC(0-t) at 6 h in data set [4] is 11 µM·h. In addition, in data set [2], the CC50 is greater than 10000 nM. The IC50 in data set [3] is 9 nM.

With `Cc1cc2ccc3c(c(-c4ccc[nH]c4=O)c(C(=O)O)n3Cc3cc(F)ccc3F)c2o1`, the EC50 in data set [1] was determined as 2000 nM. In addition, the CC50 in data set [2] was greater than 10000 nM. Moreover, the IC50 in data set [3] turned out to be 21 nM.

For `O=C(O)c1c(-c2ccc[nH]c2=O)c2c3occ(Cl)c3ccc2n1Cc1cc(F)ccc1F`, in data set [1], the EC50 is 120 nM. Further, the CC50 in data set [2] was greater than 10000 nM. Further, the IC50 in data set [3] was 7 nM.

Take `Cc1ccccc1Cn1c(C(=O)NS(C)(=O)=O)c(-c2ccc[nH]c2=O)c2c3occc3ccc21`: in data set [1], the EC50 stood at 50 nM. Further, the AUC(0-t) at 6 h in data set [4] was 1.2 µM·h. Moreover, in data set [2], the half-maximal cytotoxic concentration (CC50) was greater than 10000 nM. Further, in data set [3], the IC50 worked out at 10 nM.

Consider `O=C(O)c1c(-c2ccc[nH]c2=O)c2c3c(ccc2n1Cc1cc(F)ccc1F)OC(F)(F)O3`, for which the EC50 in data set [1] stood at 2000 nM. For the same molecule, in data set [2], the CC50 is greater than 10000 nM. In addition, in data set [3], the IC50 is 7 nM.

For `O=C(O)c1c(-c2ccc[nH]c2=O)c2c3c(ccc2n1Cc1cc(F)ccc1F)CCO3`, the EC50 in data set [1] was 460 nM. Moreover, the AUC(0-t) at 6 h in data set [4] came to 11 µM·h. Besides, the CC50 in data set [2] was greater than 10000 nM. Moreover, the IC50 in data set [3] was 8 nM.

As for `CS(=O)(=O)NC(=O)c1c(-c2ccc[nH]c2=O)c2c3occc3ccc2n1Cc1ccccc1Cl`, the EC50 in data set [1] worked out at 50 nM. In addition, the CC50 in data set [2] is greater than 10000 nM. The IC50 in data set [3] was 3 nM.

On to `CCS(=O)(=O)NC(=O)c1c(-c2ccc[nH]c2=O)c2c3occc3ccc2n1Cc1cc(F)ccc1F`, for which the EC50 in data set [1] worked out at 110 nM. The AUC(0-t) at 6 h in data set [4] is 0.7 µM·h. Further, the CC50 in data set [2] was greater than 10000 nM. In addition, the IC50 in data set [3] is 6 nM.
